Results published in ChEMBL document CHEMBL3045276, “Synthesis and biological activity of some novel trifluoromethyl-substituted 1,2,4-triazole and bis(1,2,4-triazole) Mannich bases containing piperazine rings” (2010).

Legend:
Type in all cases: functional
Echinochloa crus-galli [1] = experiment: Herbicidal activity against Echinochloa crus-galli (barnyard grass) assessed as inhibition of seedling growth at 10 ug/mL at 28 degC
In short: (§1)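 Ten barnyardgrass seeds placed in cup over glass beads and filter paper holding 5 mL aqueous test solution (emulsified if needed); germinated 65 h at 28 ± 1 °C under light. Mean above-ground seedling height per cup measured; inhibition percentage derived.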

Ascochyta = experiment: Fungicidal activity against Ascochyta […] in cucumber plant two seed leaves stage assessed as control efficacy from disease indices at 500 ug/mL at 18 to 30 degC and above 80%RH relative to control; conditions: read-out: GI
In short: (§2)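 Cucumber seeds germinated (soaked 2 h in water at 50 °C, kept moist 24 h at 28 °C) and grown in 1:1 vermiculite/peat; two-seed-leaf plants sprayed at 500 μg/mL, then inoculated 2 h later by spraying conidial (C. cassiicola, A. citrullina, P. cubensis), bacterial (P. syringae) or mycelial (S. sclerotiorum) suspension. Held 18-30 °C, >80% RH; four repeats; control efficacy = (CK−PT)/CK×100 from disease indices once untreated plants fully symptomatic.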

Sclerotinia sclerotiorum = experiment: Fungicidal activity against Sclerotinia sclerotiorum in cucumber plant two seed leaves stage assessed as control efficacy from disease indices at 500 ug/mL at 18 to 30 degC and above 80%RH relative to control; conditions: read-out: GI; in short: as §2
[2] = test system: Brassica rapa subsp. oleifera; experiment: Herbicidal activity against Brassica rapa subsp. oleifera assessed as inhibition of root growth at 10 ug/mL at 28 degC
In short: (§3)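 Rape seeds soaked 4 h in distilled water, then 15 per 6 cm dish on filter paper wetted with 2 mL aqueous test solution (emulsified if needed); germinated 65 h at 28 ± 1 °C in darkness. Mean length of 10 roots per dish measured; percentage inhibition calculated against distilled-water check.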

Corynespora cassiicola = experiment: Fungicidal activity against Corynespora cassiicola in cucumber plant two seed leaves stage assessed as control efficacy from disease indices at 500 ug/mL at 18 to 30 degC and above 80%RH relative to control; conditions: read-out: GI; in short: as §2
[3] = test system: Brassica rapa subsp. oleifera; experiment: Herbicidal activity against Brassica rapa subsp. oleifera assessed as inhibition of root growth at 100 ug/mL at 28 degC; in short: as §3
Echinochloa crus-galli [4] = experiment: Herbicidal activity against Echinochloa crus-galli (barnyard grass) assessed as inhibition of seedling growth at 100 ug/mL at 28 degC; in short: as §1
[5] = test system: Pseudomonas amygdali pv. lachrymans; experiment: Fungicidal activity against Pseudomonas syringae pv. lachrymans in cucumber plant two seed leaves stage assessed as control efficacy from disease indices at 500 ug/mL at 18 to 30 degC and above 80%RH relative to control; conditions: read-out: GI; in short: as §2
[6] = test system: Pseudoperonospora cubensis; experiment: Fungicidal activity against Pseudoperonospora cubensis in cucumber plant two seed leaves stage assessed as control efficacy from disease indices at 500 ug/mL at 18 to 30 degC and above 80%RH relative to control; conditions: read-out: GI; in short: as §2

SMILES	inhibition at 10 µg/mL (Echinochloa crus-galli [1])	inhibition of growth at 500 µg/mL (Ascochyta)	inhibition of growth at 500 µg/mL (Sclerotinia sclerotiorum)	inhibition at 10 µg/mL [2]	inhibition of growth at 500 µg/mL (Corynespora cassiicola)	inhibition at 100 µg/mL [3]	inhibition at 100 µg/mL (Echinochloa crus-galli [4])	inhibition of growth at 500 µg/mL [5]	inhibition of growth at 500 µg/mL [6]
Cc1ccnc(N2CCN(Cn3nc(C(F)(F)F)n(/N=C/c4ccccc4[N+](=O)[O-])c3=S)CC2)n1	11.5%	44.3%	32.8%	0%	73.8%	0%	33.9%	44.5%	76.8%
Cc1cc(C)nc(N2CCN(Cn3nc(C(F)(F)F)n(/N=C/c4ccccc4)c3=S)CC2)n1	0%	61.5%	48%	36.9%	22.1%	71.1%	9.8%	55%	74.1%
Cc1cc(C)nc(N2CCN(Cn3nc(C(F)(F)F)n(/N=C/c4ccccc4F)c3=S)CC2)n1	17.1%	83.5%	72%	67.1%	78.7%	72.4%	33.2%	56.1%	79.2%
COc1ccc(/C=N/n2c(C(F)(F)F)nn(CN3CCN(c4nc(C)cc(C)n4)CC3)c2=S)cc1	0%	87.6%	62.6%	30.6%	83.7%	67.7%	29.5%	50.3%	87.3%
Cc1cc(C)nc(N2CCN(Cn3nc(C(F)(F)F)n(/N=C/c4ccc(C)c(C)c4)c3=S)CC2)n1	0%	82.9%	48.9%	6%	85.9%	20.5%	8.7%	59.5%	67.8%
Cc1cc(C)nc(N2CCN(Cn3nc(C(F)(F)F)n(/N=C/c4ccc(Cl)cc4)c3=S)CC2)n1	12.3%	62.8%	38%	9.5%	94.4%	88.5%	36.6%	61.5%	91.6%
Cc1cc(C)nc(N2CCN(Cn3nc(C(F)(F)F)n(/N=C/c4ccccc4[N+](=O)[O-])c3=S)CC2)n1	0%	88.4%	39.3%	0%	87.8%	11.2%	10.2%	46.5%	77.2%
COc1nc(C)nc(NC(=O)NS(=O)(=O)c2ccccc2Cl)n1 [CHLORSULFURON]	8.2%			76%		80.4%	29.9%		
COc1ccc(C(=CC(=O)N2CCOCC2)c2ccc(Cl)cc2)cc1OC [DIMETHOMORPH]		98.4%	98.4%		95.3%			14%	83.8%
CC(C)NC(=O)N1CC(=O)N(c2cc(Cl)cc(Cl)c2)C1=O [IPRODIONE]		98.4%	97.8%		53.5%			38.5%	55.9%
COC(=O)NC(=S)Nc1ccccc1NC(=S)NC(=O)OC [THIOPHANATE METHYL]		100%	83.4%		78.8%			54.2%	68.7%
